Measurements pooled from the literature.
Lines come from different studies, so protocols differ.
Cell line: RAW264.7

The IC50 of `CCOc1ccc(Nc2c3c(nc4ccccc24)CCC3)cc1` is reported as 38.4 µM (cell growth or viability, resazurin; 72 h).
`COc1ccc2c(c1)c(CC(=O)O)c(C)n2C(=O)c1ccc(Cl)cc1` has an IC50 of 26.5 µM (NO release, inhibitor, Griess; 24 h, LPS-stimulated).
`C[C@@H]1C[C@H]2[C@@H]3CCC4=CC(=O)C=C[C@]4(C)[C@@]3(F)[C@@H](O)C[C@]2(C)[C@@]1(O)C(=O)CO` has an IC50 of 13.1 µM (NO release, inhibitor, Griess; LPS-stimulated).
For `C=C1CC[C@@H]2[C@](C)(CO)[C@H](O)CC[C@@]2(C)[C@@H]1C/C=C1/C(=O)OC[C@H]1O`, the IC50 was 48.6 µM (NO release, inhibitor, Griess; 24 h, LPS-stimulated).
For `COc1ccc(C[C@H](N)C(=O)N[C@H]2[C@@H](O)[C@H](n3cnc4c(N(C)C)ncnc43)O[C@@H]2CO)cc1`, the IC50 was 1.54 µM (cell growth or viability, resazurin; 72 h).
The inhibition of `[H]/N=C(/NC)NCCC[C@H](N)C(=O)O` is reported as 97.1% (NO release, inhibitor, Griess; 250 µg/mL, 24 h, LPS-stimulated).
The IC50 of `C[C@]12C=CC(=O)C=C1CC[C@@H]1[C@@H]2[C@@H](O)C[C@@]2(C)[C@H]1CC[C@]2(O)C(=O)CO` is reported as 0.2 µg/mL (NO release, inhibitor, Griess; 24 h, LPS-stimulated).
The IC50 of `[H]/N=C(/NC)NCCC[C@H](N)C(=O)O` is reported as 21.8 µM (NO release, inhibitor, Griess; LPS-stimulated).
